{"data": "Published values from different studies", "target": "Serine/threonine-protein kinase 24 (STK24, Homo sapiens, UniProt Q9Y6E0)", "note": "Compare with care: the assays were run in different laboratories."}
{"SMILES": "Cn1cncc1[C@@](O)(COc1ccc(C#N)cc1-c1ccc(OC(F)(F)F)cc1)c1ccc(C#N)cc1", "assay": "cell-free assay, competition with immobilised ligand", "setting": "1 µM", "quantity": "remaining binding", "value": "100%"}
{"SMILES": "Cc1nn(C)cc1-c1nc2c(N3CCN(Cc4ccc(Cl)cc4)CC3)c(Cl)cnc2[nH]1", "assay": "binding, competition with immobilised ligand", "setting": "1 µM", "quantity": "remaining binding", "value": "85%"}
{"SMILES": "CC(C)(C)c1cc(C=C(C#N)C#N)cc(Br)c1O", "assay": "enzyme activity, inhibitor", "setting": "0.5 µM", "quantity": "remaining activity", "value": "96.3%"}
{"SMILES": "Cn1cc(-c2cc(F)cc(N3CCn4c(cc5c4CCCC5)C3=O)c2CO)cc(Nc2ccc(N3CCN(C4COC4)CC3)cn2)c1=O", "assay": "enzyme activity, inhibitor", "setting": "0.1 µM", "quantity": "inhibition", "value": "18%"}
{"SMILES": "Nc1ncc(-c2nc(N3CCOCC3)nc(N3CCOCC3)n2)c(C(F)F)n1", "assay": "binding, competition with immobilised ligand", "setting": "10 µM", "quantity": "remaining binding", "value": "91%"}
{"SMILES": "COc1ncccc1-c1cnn2ccc(N3CCN(C(=O)OC(C)C)CC3)nc12", "assay": "binding, competition with immobilised ligand", "setting": "1 µM", "quantity": "remaining binding", "value": "84%"}
{"SMILES": "O=c1[nH]c2ccccc2n1C1CCN(Cc2ccc(-c3[nH]c4cc5ncnc5cc4nc3-c3ccccc3)cc2)CC1", "assay": "cell-free assay", "setting": "0.5 µM", "quantity": "remaining signal", "value": "90.7%"}
{"SMILES": "COCc1c(-c2cc3cc(C)cc(OC)c3s2)c2c(N)ncnn2c1CN1CCNC(=O)C1", "assay": "cell-free assay, competition with immobilised ligand", "setting": "1 µM", "quantity": "inhibition", "value": "90.6%"}
{"SMILES": "N#CC1(c2ccccn2)CCN(Cc2cc(C(=O)O)c(=O)n3ccccc23)CC1", "assay": "cell-free assay, competition with immobilised ligand", "setting": "1 µM", "quantity": "remaining binding", "value": "100%"}
{"SMILES": "Cn1cc(-c2cccc(N3CCc4c(sc5c4CC(C)(C)C5)C3=O)c2CO)cc(Nc2ccncn2)c1=O", "assay": "enzyme activity, inhibitor", "setting": "1 µM", "quantity": "inhibition", "value": "3%"}
